Legend:
[1] = target: Matrix metalloproteinase-9 (Homo sapiens, UniProt P14780); test: Inhibitory activity against Matrix metalloprotease-9; design: species or system Komagataella pastoris
How it was run: (§1)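 Recombinant enzymes: C-terminally truncated collagenase-1, gelatinase-B and stromelysin. IC50 from nonlinear fit of rate versus inhibitor concentration to v = V0/(1+[I]/IC50). Values are the average of two or more independent determinations, SD ±20% or better.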

[2] = target: T1, Interstitial collagenase (Homo sapiens, UniProt P03956); test: Inhibitory activity against Matrix metalloprotease-1; how it was run: as §1
T1 sequence (P03956 whole entry): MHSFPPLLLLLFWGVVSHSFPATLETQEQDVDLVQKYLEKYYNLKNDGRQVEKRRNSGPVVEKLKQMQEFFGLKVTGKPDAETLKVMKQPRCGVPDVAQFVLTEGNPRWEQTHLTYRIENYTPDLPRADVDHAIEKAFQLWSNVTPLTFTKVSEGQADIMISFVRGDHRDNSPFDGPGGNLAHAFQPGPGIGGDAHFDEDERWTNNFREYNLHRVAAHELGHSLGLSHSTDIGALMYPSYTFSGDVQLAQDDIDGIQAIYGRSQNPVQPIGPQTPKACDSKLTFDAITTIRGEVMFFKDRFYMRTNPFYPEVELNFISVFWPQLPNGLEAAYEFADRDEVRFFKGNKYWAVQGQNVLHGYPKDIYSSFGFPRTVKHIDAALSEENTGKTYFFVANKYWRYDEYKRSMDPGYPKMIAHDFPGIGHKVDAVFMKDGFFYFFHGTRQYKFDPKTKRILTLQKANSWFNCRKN

[3] = Inhibitory activity against stromelysin.; how it was run: as §1

Chain of Matrix metalloproteinase-9 (P14780 whole entry, the tested form may be a part): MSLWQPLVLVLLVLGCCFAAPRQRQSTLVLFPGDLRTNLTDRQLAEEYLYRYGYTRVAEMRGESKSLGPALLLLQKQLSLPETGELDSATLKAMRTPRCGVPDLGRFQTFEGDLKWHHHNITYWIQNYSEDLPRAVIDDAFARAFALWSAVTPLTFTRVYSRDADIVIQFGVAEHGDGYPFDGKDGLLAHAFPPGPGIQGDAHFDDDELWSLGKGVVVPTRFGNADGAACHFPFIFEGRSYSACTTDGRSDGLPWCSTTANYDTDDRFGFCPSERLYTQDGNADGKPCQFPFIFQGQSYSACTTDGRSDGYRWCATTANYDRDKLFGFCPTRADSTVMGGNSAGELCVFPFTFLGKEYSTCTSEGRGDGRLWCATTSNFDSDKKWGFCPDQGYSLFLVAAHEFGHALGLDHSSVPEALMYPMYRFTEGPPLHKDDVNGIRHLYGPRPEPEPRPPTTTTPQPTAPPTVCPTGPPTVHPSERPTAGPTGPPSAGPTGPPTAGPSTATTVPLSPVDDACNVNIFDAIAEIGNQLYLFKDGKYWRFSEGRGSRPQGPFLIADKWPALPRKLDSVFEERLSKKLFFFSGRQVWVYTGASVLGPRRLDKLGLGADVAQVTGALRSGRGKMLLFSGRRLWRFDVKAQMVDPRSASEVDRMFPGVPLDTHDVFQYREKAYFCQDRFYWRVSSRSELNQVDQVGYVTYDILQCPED

**Q.** Which results are given for `CC(C)(C)NC(=O)C(Cc1ccccc1)N1C(=O)[C@H](CS)NC(=O)[C@@H]1Cc1ccc([N+](=O)[O-])cc1` (some centres undefined)?
**A.** IC50 [1]: 1200 nM; IC50 [2]: 37 nM

**Q.** Which IC50 [1] does the source give for `CC(C)(C)NC(=O)C(C1CC1)N1C(=O)[C@H](CS)NC(=O)[C@@H]1Cc1ccc([N+](=O)[O-])cc1` (some centres undefined) here?
**A.** The IC50 was 1180 nM.

**Q.** What about the IC50 [2] of the same compound?
**A.** Its IC50 is 37 nM.

**Q.** Which IC50 [1] does the source give for `CCCN1C(=O)[C@H](CS)NC(=O)[C@@H]1Cc1ccc([N+](=O)[O-])cc1` here?
**A.** The IC50 was 2900 nM.

**Q.** What about the IC50 [3] of the same compound?
**A.** Its IC50 is greater than 20000 nM.

**Q.** What about the IC50 [2] of the same compound?
**A.** The IC50 was 65 nM.

**Q.** What does the source list for `COc1ccc(C(C(=O)NC(C)(C)C)N2C(=O)[C@H](CS)NC(=O)[C@@H]2Cc2ccc([N+](=O)[O-])cc2)cc1` (some centres undefined)?
**A.** IC50 [1]: 1300 nM; IC50 [2]: 21 nM

**Q.** For `CC(C)(C)NC(=O)C(c1ccc(-c2ccccc2)cc1)N1C(=O)[C@H](CS)NC(=O)[C@@H]1Cc1ccc([N+](=O)[O-])cc1` (some centres undefined), which IC50 [1] is on record?
**A.** Its IC50 is 4300 nM.

**Q.** What about the IC50 [2] of the same compound?
**A.** The IC50 was 102 nM.

**Q.** Which IC50 [1] does the source give for `CC(C)(C)NC(=O)C(c1ccccc1)N1C(=O)[C@H](CS)NC(=O)[C@@H]1Cc1ccc([N+](=O)[O-])cc1` (some centres undefined) here?
**A.** Its IC50 is 1300 nM.

**Q.** What about the IC50 [2] of the same compound?
**A.** The IC50 was 25 nM.

**Q.** For `CCCCCCCC(C(=O)NC(C)(C)C)N1C(=O)[C@H](CS)NC(=O)[C@@H]1Cc1ccc([N+](=O)[O-])cc1` (some centres undefined), which IC50 [1] is on record?
**A.** The IC50 was 1500 nM.

**Q.** What about the IC50 [2] of the same compound?
**A.** The IC50 was 36 nM.

**Q.** Which IC50 [1] does the source give for `O=C1N[C@@H](CS)C(=O)N(Cc2ccc3ccccc3n2)[C@H]1Cc1ccc([N+](=O)[O-])cc1` here?
**A.** The IC50 was 1700 nM.

**Q.** What about the IC50 [3] of the same compound?
**A.** Its IC50 is greater than 20000 nM.

**Q.** What about the IC50 [2] of the same compound?
**A.** The IC50 was 74 nM.

**Q.** Which IC50 [1] does the source give for `CC(C)CC(C(=O)NC(C)(C)C)N1C(=O)[C@H](CS)NC(=O)[C@@H]1Cc1ccc([N+](=O)[O-])cc1` (some centres undefined) here?
**A.** The IC50 was 570 nM.

**Q.** And the IC50 [2]?
**A.** The IC50 was 24 nM.

**Q.** With `CC(C)(C)NC(=O)C(c1ccc(Oc2ccccc2)cc1)N1C(=O)[C@H](CS)NC(=O)[C@@H]1Cc1ccc([N+](=O)[O-])cc1` (some centres undefined) as the compound, how does the IC50 [1] read?
**A.** Its IC50 is 4400 nM.

**Q.** What about the IC50 [2] of the same compound?
**A.** The IC50 was 108 nM.

**Q.** For `CCc1ccc(C(C(=O)NC(C)(C)C)N2C(=O)[C@H](CS)NC(=O)[C@@H]2Cc2ccc([N+](=O)[O-])cc2)cc1` (some centres undefined), which IC50 [1] is on record?
**A.** Its IC50 is 2600 nM.

**Q.** And the IC50 [2]?
**A.** Its IC50 is 41 nM.

**Q.** Which IC50 [3] does the source give for `COc1ccc(CN2C(=O)[C@H](CS)NC(=O)[C@@H]2CC2CCCCC2)cc1` here?
**A.** The IC50 was 3800 nM.

**Q.** What does the source list for `CCCN1C(=O)[C@H](CS)NC(=O)[C@@H]1Cc1ccc(NC(C)=O)cc1`?
**A.** IC50 [1]: > 40000 nM; IC50 [3]: > 40000 nM; IC50 [2]: > 40000 nM

**Q.** For `COc1ccc(CN2C(=O)[C@H](CS)NC(=O)[C@@H]2Cc2ccccc2)cc1`, which IC50 [1] is on record?
**A.** The IC50 was 400 nM.

**Q.** And the IC50 [3]?
**A.** The IC50 was 4000 nM.

**Q.** And the IC50 [2]?
**A.** Its IC50 is 110 nM.

**Q.** With `CCCCOc1ccc(C(C(=O)NC(C)(C)C)N2C(=O)[C@H](CS)NC(=O)[C@@H]2Cc2ccc([N+](=O)[O-])cc2)cc1` (some centres undefined) as the compound, how does the IC50 [1] read?
**A.** Its IC50 is 3200 nM.

**Q.** What about the IC50 [2] of the same compound?
**A.** The IC50 was 73 nM.

**Q.** For `COc1ccc(CN2C(=O)[C@H](CS)NC(=O)[C@@H]2Cc2ccc([N+](=O)[O-])cc2)cc1`, which IC50 [1] is on record?
**A.** Its IC50 is 1200 nM.

**Q.** What about the IC50 [3] of the same compound?
**A.** Its IC50 is greater than 40000 nM.

**Q.** And the IC50 [2]?
**A.** Its IC50 is 47 nM.

**Q.** Which results are given for `COc1ccc(CSC[C@H]2C(=O)N[C@@H](CS)C(=O)N2Cc2ccc(OC)cc2)cc1`?
**A.** IC50 [1]: 52 nM; IC50 [3]: 1100 nM; IC50 [2]: 310 nM

Source: ChEMBL document CHEMBL1132120, “Identification of highly selective inhibitors of collagenase-1 from combinatorial libraries of diketopiperazines” (J Med Chem, 1999)
